# An excerpt weighted towards active compounds, which were near 4.3% of everything screened.
# ALR H2O2 inh: blocks human ALR sulfhydryl oxidase activity; purified ALR, DTT oxidation, H2O2 HRP-luminol luminescence; inhibition, % (no concentration beside the values); actives 3.8% (n = 290,000); AID 485317;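 active means mean replicate inhibition above about 79%, with every replicate also reaching it, limit read from the data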
# Target sequence (P55789 whole entry, looked up): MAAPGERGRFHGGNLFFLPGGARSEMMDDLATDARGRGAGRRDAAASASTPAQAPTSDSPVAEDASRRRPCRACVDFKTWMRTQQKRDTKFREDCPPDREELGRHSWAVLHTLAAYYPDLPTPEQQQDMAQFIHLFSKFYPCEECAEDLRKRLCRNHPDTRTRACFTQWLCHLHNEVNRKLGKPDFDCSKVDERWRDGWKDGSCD
# CAL PDZ FP-1: CAL PDZ (human) peptide binding inhibition; AID 602252; purified CAL PDZ, TMR-peptide fluorescence polarization, 1 h; Q9HD26; inhibition, % at 24.9 µM; actives 0.92% (n = 300,000);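 active means mean inhibition of at least 30% with at least half of replicates also reaching 30%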;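 further: 0% = DMSO neutral control and 100% = excess unlabeled competitor peptide PRC23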
# CAL PDZ FP-2: inhibitors of human CAL PDZ peptide binding. actives 0.02% (n = 330,000). purified CAL PDZ, TMR-peptide fluorescence polarization, 1 h. inhibition, % at 20 µM. Q9HD26. AID 504414;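 active means highest replicate inhibition of at least 40%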;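 further: plate controls were DMSO neutral control wells for no effect and unlabeled competitor peptide control wells for full effect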
#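 System: tagged CAL PDZ domain. Schedule: 1 h room-temperature incubation prior to read. Signal: fluorescence polarization (mP). Measure: percent inhibition from loss of millipolarization.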
# Rtt109 Vps75: inhibitors of Candida albicans Rtt109/Vps75 histone acetyltransferase; Q5AAJ8; purified Rtt109/Vps75, ThioGlo CoA-SH fluorescence, 4 h; inhibition, % at 34.9 µM; actives 0.16% (n = 330,000);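 active means inhibition of at least 50% in every replicate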
# Target sequence (Q5AAJ8 whole entry, looked up): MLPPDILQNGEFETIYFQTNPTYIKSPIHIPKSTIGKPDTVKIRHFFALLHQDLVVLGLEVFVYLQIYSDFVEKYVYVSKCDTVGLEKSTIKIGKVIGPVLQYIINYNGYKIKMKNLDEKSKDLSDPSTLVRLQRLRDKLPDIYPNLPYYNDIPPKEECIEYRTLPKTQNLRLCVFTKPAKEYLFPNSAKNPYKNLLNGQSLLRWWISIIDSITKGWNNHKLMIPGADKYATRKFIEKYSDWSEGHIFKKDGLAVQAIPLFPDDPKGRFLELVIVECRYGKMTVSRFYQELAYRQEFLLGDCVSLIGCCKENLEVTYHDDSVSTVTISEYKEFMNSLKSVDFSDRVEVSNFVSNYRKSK
# DYRK1A inh: blocks rat Dyrk1A kinase activity | Q63470 | ADP-Glo luminescence, NFATc1 peptide | inhibition, % at 12.5 µM | actives 0.43% (n = 310,000); in the data active means inhibition above about 50%;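 further: plate controls were vehicle with enzyme for no effect and no enzyme for full effect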
# The depositor's hits bear a star; ? = inconclusive; / = no result given.
SMILES,ALR H2O2 inh,CAL PDZ FP-1,CAL PDZ FP-2,Rtt109 Vps75,DYRK1A inh
O=C(CN1C(=O)NC2(CCc3ccccc32)C1=O)Nc1cccc(Cl)c1 (centres undefined),-4,-3,-1,-1,/
CS(=O)(=O)N(CC(=O)NCc1ccccn1)Cc1ccc(Cl)cc1,99*,-2,0,-2,3
O=C(Nc1ncc([N+](=O)[O-])s1)c1cccc([N+](=O)[O-])c1,98*,4,-1,-2,14
COc1ccccc1NC(=S)NNC(=O)c1cc(C)nn1C,?,2,/,1,5
O=C(Nc1cccnc1)c1cc(-c2ccc(Br)cc2)nc2ccccc12,-4,68*,0,-3,2
CCn1c(N)c(C(=O)NCc2cccnc2)sc1=S,99*,3,-2,-3,2
O=C(Nc1ccncc1)c1c(Cl)cccc1Cl,-12,-2,0,-5,-3
COc1ccc(OC)c(CN2CCN(C(=O)CCC(=O)c3cccs3)CC2)c1,-1,-2,-3,-9,-1
COc1ccc(CCn2c(=S)[nH]c3ccc(N4CCOCC4)cc3c2=O)cc1OC,-13,128*,20,-10,3
COc1ccc(N2CCN(c3ccc(C(=O)O)cc3[N+](=O)[O-])CC2)cc1,79*,1,0,5,-3
CC(C)CC(=O)NC(=S)Nc1ccc(S(=O)(=O)Nc2nccs2)cc1,39,0,-3,5,0
CC(=O)N1CC(=O)N=C1SCC(=O)Nc1nc(C)c(-c2ccccc2)s1,98*,5,0,36,48
CC(NS(C)(=O)=O)C(c1cccs1)N1CCN(C)CC1 (centres undefined),-10,-3,0,0,-10
CCn1c(-c2cc(Br)cc(OC)c2O)nc2cc(S(=O)(=O)N(C)C)ccc21,91*,-1,-2,/,-4
O=C(CSc1ccc(-c2ccco2)nn1)Nc1ccc(F)cc1,22,0,-3,-3,1
O=C(NCCCn1ccnc1)C(=O)NCC(c1cccnc1)N1CCN(c2ccc(F)cc2)CC1 (centres undefined),68,/,0,-3,1
Cc1ccc(S(=O)(=O)NC(=O)Nc2ccc(C)cn2)cc1,-1,-6,-2,1,1
CCCCNC(=O)CC1N=C2c3ccccc3N=C(SCC(=O)Nc3cccc(OC)c3)N2C1=O (centres undefined),84*,-1,-1,-6,9
N#C/C(=C/c1ccc(F)cc1)S(=O)(=O)c1ccccc1,-19,-3,0,1,0
O=S(=O)(Nc1ccc(N2CCOCC2)cc1)c1ccc(Cl)s1,98*,-1,-2,3,2
Cc1ccc(/C=N/NC(=O)C(C)Oc2ccccc2[N+](=O)[O-])s1 (centres undefined),-1,0,-1,-3,-6
CCOc1ccc2c(c1)n(CO)c(=S)n2CO,100*,-10,0,-2,/
COc1ccc(N(CC(=O)N2CCC(Cc3ccccc3)CC2)S(C)(=O)=O)cc1,-9,4,/,5,6
Cn1cc(CN2CCCC(C(=O)Nc3ccc(-c4cccc(F)c4)cc3)C2)cn1 (centres undefined),-15,-1,-3,-1,/
Cc1cc(C)n(CCC(=O)N/N=C/c2ccc(O)cc2)n1,99*,-3,0,3,10
SMILES,ALR H2O2 inh,CAL PDZ FP-1,CAL PDZ FP-2,Rtt109 Vps75,DYRK1A inh
CCOc1cc(N2CCOCC2)c(OCC)cc1NC(=O)c1cc(C)cc(C)c1,-25,76*,1,0,/
Cc1ccc([N+](=O)[O-])c(OCCN2CCc3ccccc3C2)c1,-7,-1,-1,6,-5
COc1ccc(-c2ccc(CCC(=O)O)n2-c2ccccc2OC)cc1,99*,-5,0,1,/
COc1ccc(-c2nc(NC3=NCCCCC3)sc2C)cc1,98*,-1,1,1,-1
COc1ccc(C)cc1-n1nnnc1SCc1nc2ccccc2s1,-6,-1,-1,0,0
COc1ccc(CNC(=O)c2nc(S(=O)(=O)Cc3ccccc3)ncc2Cl)cc1,10,0,-2,?,-11
O=C(O)Cn1cc(/C=N/Nc2ccc([N+](=O)[O-])cn2)c2ccccc21,99*,10,0,-5,18
CSc1nc2cc(Oc3cccc(Cl)c3Cl)c(Cl)cc2[nH]1,3,-4,-1,5,16
Cc1cccc(NC(=S)NNC(=O)c2ccccc2Br)c1,?,-2,-1,44,5
O=c1ccc(N=Nc2ccccc2)ccc1O,98*,-3,0,21,11
O=C(Nc1ccc(OC(F)F)cc1)c1cc(S(=O)(=O)N2CCOCC2)ccc1N1CCCC1,/,-1,-1,-5,0
O=C(C1=C(O)C(=O)N(CCCN2CCOCC2)C1c1ccc(Cl)cc1)c1cc2ccccc2o1 (centres undefined),92*,/,/,/,/
O=[N+]([O-])c1ccc(Nc2ccccc2O)c2nonc12,99*,-1,0,1,/
Cc1ccc(C2c3c(oc4ccccc4c3=O)C(=O)N2c2nnc(C(C)C)s2)o1 (centres undefined),97*,5,-2,2,3
CCc1ccc(N=C2NC(=O)/C(=C/c3ccc(OCC(=O)O)cc3)S2)cc1,98*,-4,-8,1,16
Cc1ccccc1/C=C/C(=O)NCC(=O)N1CCC(N(C)C2CCCCC2C)CC1 (centres undefined),1,-3,-3,60*,-3
Cc1ccc(NC(=O)C2CC(=O)N(CCc3ccccc3)C2)cc1Cl (centres undefined),1,80*,-3,2,/
Cc1ccc(NC(=S)NNC(=O)c2nn(C)cc2Cl)cc1,91*,-3,/,6,8
COCC(=O)c1[nH]c2ccccc2c1C,92*,-5,-1,-1,-56
CC(C)CSc1oc(-c2ccco2)nc1S(=O)(=O)c1ccccc1,/,0,-1,5,0
CSCCC(NC(=O)c1ccccc1Cl)C(=O)Nc1ccc(C)c(S(=O)(=O)N2CCOCC2)c1 (centres undefined),1,0,-3,13,-11
O=C(O)c1cnn(-c2nc(-c3cccc(F)c3)cs2)c1C(F)(F)F,11,/,-1,-4,12
COc1ccc(NC(=O)CSCC(=O)Nc2ccccc2N2CCCC2)cc1,99*,-3,-1,5,9
O=C(COC(=O)Cc1ccccc1F)NC(=O)NC1CCCC1,-5,-5,0,3,/
N#C/C(=C\c1ccncc1)C(N)=O,8,-3,0,0,-1
SMILES,ALR H2O2 inh,CAL PDZ FP-1,CAL PDZ FP-2,Rtt109 Vps75,DYRK1A inh
Cc1ccc(C(=O)N(c2ccccn2)C(C)c2ccco2)cc1C (centres undefined),97*,-4,-1,-7,/
CC1(C2CC2)NC(=O)N(CC(=O)Nc2ccc(SC(F)F)cc2)C1=O (centres undefined),-5,-6,0,0,6
Cc1sc2ncnc(N(C)Cc3ccco3)c2c1C,-4,-1,-2,13,14
CC(NS(C)(=O)=O)C(c1cccs1)N1CCN(c2ccc(F)cc2)CC1 (centres undefined),98*,0,-1,1,-2
N#Cc1c(-c2ccccc2)cc(-c2cccs2)nc1SCC(=O)O,99*,-4,-6,4,11
O=C(CSc1nnc(-c2ccc(O)cc2)o1)Nc1ccccc1,-12,62*,-2,5,2
O=C(CS(=O)(=O)c1ccccc1)Nc1nccs1,/,1,-3,18,-1

# Screens as filed in PubChem BioAssay.
